From ChEMBL document CHEMBL3272023, “Metabolic formation and synthesis of 1-(3-chlorophenyl)-2(4-hydroxyphenyl)-1-methyl-2(2 pyridine)ethanol. A potential hypocholesteremic agent” (J Med Chem, 1976) come the findings set out here.

Where only a bound is given, the exact number is not on record here.

What all share (conditions): in vivo
Series [1] is described as follows: Drug metabolism in Sprague-Dawley rat urine at 15.6 uCi, ip using Et2O TLC system. It counts as ADME, organism-based. An outline of the steps:
(§1)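 Urine from two rats (250 g) given 300 mg/kg (15.6 µCi) ip was examined by TLC, directly and before/after enzymatic hydrolysis (pH 5.8, 37°, 72 h). Standards were located by fluorescence quenching. Radioactivity was measured by scintillation counting of 0.5-cm silica gel strips scraped from the plates.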

Series [2] is described as follows: Drug excretion in Sprague-Dawley rat assessed as radioactivity in feces at 1.71 uCi, ip measured on day 13. It counts as ADME, organism-based. An outline of the steps: (§2)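 Three male rats (250 ± 10 g), each in its own metabolic cage with diet and water ad libitum, given 40 mg/kg ³H-labelled drug (1.71 µCi) ip as 1 ml aqueous 0.26% Tween 80 suspension. Urine and feces collected at 11 h, then daily for 13 days. Feces air-dried, powdered, oxidized and counted. Tissues assayed after sacrifice on day 14.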

Series [3] in a line: Drug metabolism in Sprague-Dawley rat urine at 15.6 uCi, ip using hexane-chloroform-acetic acid at 6:3:1 ratio TLC system I. It counts as ADME, organism-based. The method, boiled down:
as §1

Series [4] can be described thus: Drug excretion in Sprague-Dawley rat assessed as total radioactivity in feces at 1.71 uCi, ip. Format: ADME. The method, boiled down:
as §2

Series [5] is described as follows: Retardation factor of the compound in Sprague-Dawley rat urine at 15.6 uCi, ip using hexane-chloroform-acetic acid at 6:3:1 ratio TLC system I. It counts as physicochemical, organism-based. An outline of the steps:
as §1

Series [6] can be described thus: Drug excretion in Sprague-Dawley rat assessed as radioactivity in urine at 1.71 uCi, ip measured on day 7. Format: ADME, organism-based. The method, boiled down: as §2
Series [7] can be described thus: Drug metabolism in Sprague-Dawley rat urine assessed as hydroxylated 2-benzylpyridine at 15.6 uCi, ip by gas chromatography-mass spectrometry. It counts as ADME, organism-based. The method, boiled down:
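Two rats (250 g) dosed ip at 300 mg/kg (15.6 µCi). Urine hydrolysed at pH 5.8, 37°, 72 h with Helix pomatia glucuronidase/arylsulfatase or bovine liver β-glucuronidase. Preparative TLC in system II; the radioactive band at Rf 0.6 extracted into Et2O and silylated (bis(trimethylsilyl)acetamide/triethylamine). GLC on 3% SE-30, fractions counted, radioactive peak sent to MS.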

Series [8] is described as follows: Drug excretion in Sprague-Dawley rat assessed as radioactivity in urine at 1.71 uCi, ip measured on day 1. It counts as ADME, organism-based. An outline of the steps:
as §2

Series [9] can be described thus: Drug excretion in Sprague-Dawley rat assessed as radioactivity in feces at 1.71 uCi, ip measured on day 1.
Series [10] is described as follows: Drug metabolism in Sprague-Dawley rat urine at 15.6 uCi, ip using benzene-methanol at 8:2 ratio TLC system II. It counts as ADME, organism-based. The method, boiled down:
as §1

With `CC(O)(c1cccc(Cl)c1)C(c1ccccc1)c1ccccn1` (stereo not given), the Drug metabolism result in series [1] is listed as “metabolite_detected”; in series [3], “metabolite_notdetected”; in [7], “metabolite_detected”; in series [10], “metabolite_detected”. Also, the Drug excretion in series [2] is recorded as under 1%; in [4] it was 25%; in series [6], under 1%; in [8], 5%; in [9], 7%. Also, in series [5], the Rf came to 0.56.
